Assay results reported in ChEMBL document CHEMBL4715886, “Microwave-assisted efficient synthesis of pyrazole-fibrate derivatives as stimulators of glucose uptake in skeletal muscle cells” (2021).
Active and inactive are the calls of the source. No cut-off for these calls is given here.

Tests used:
[1] = molecular target: T1, Solute carrier family 2, facilitated glucose transporter member 4 (Rattus norvegicus) (UniProt P19357); test: Induction of GLUT4 translocation in rat L6 cells harboring GLUT4-myc assessed as increase in surface level GLUT4myc at 10 uM after 16 hrs; format: cell-based
T1 sequence (whole entry): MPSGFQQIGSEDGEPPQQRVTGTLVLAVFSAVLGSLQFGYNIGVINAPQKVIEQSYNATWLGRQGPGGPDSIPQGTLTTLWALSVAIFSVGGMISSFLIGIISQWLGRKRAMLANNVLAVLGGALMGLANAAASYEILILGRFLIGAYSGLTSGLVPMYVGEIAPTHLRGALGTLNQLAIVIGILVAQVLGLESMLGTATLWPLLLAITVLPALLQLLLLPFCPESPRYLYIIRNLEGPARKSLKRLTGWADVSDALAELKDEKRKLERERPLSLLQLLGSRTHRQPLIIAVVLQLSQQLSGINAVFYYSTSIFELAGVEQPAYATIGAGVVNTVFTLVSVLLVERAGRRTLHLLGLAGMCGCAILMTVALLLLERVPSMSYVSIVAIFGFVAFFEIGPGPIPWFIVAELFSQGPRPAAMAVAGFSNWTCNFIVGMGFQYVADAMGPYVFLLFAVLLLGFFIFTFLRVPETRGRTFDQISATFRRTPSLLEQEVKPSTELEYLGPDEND

[2] = tested on: L6; test: Induction of glucose uptake in rat L6 cells harboring GLUT4-myc assessed as glucose uptake at 10 uM relative to control; format: functional
Summary of the method: (§1)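 L6-GLUT4myc rat skeletal muscle cells were exposed once to test compound at 10 µM. Glucose uptake was read and reported as fold increase and as percent stimulation over untreated control.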

[3] = tested on: L6; test: Induction of glucose uptake in rat L6 cells harboring GLUT4-myc assessed as fold change in glucose uptake at 10 uM; format: functional; summary of the method: as §1
[4] = tested on: L6; test: Induction of glucose uptake in rat L6 cells harboring GLUT4-myc assessed as fold change in glucose uptake at 500 uM; format: functional
Summary of the method: (§2)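 L6-GLUT4myc skeletal muscle cells were exposed to the reference agent at 500 µM. Glucose uptake was measured as fold increase and as percent stimulation relative to untreated control.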

[5] = tested on: L6; test: Induction of glucose uptake in rat L6 cells harboring GLUT4-myc assessed as glucose uptake at 500 uM relative to control; format: functional; summary of the method: as §2
[6] = molecular target: T1, Solute carrier family 2, facilitated glucose transporter member 4 (Rattus norvegicus); test: Induction of GLUT4 translocation in rat L6 cells harboring GLUT4-myc assessed as fold change in increase of surface level GLUT4myc at 500 uM after 16 hrs; format: cell-based
Summary of the method: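 L6-GLUT4myc myotubes were exposed for 16 h, and cell-surface GLUT4myc level was then measured. Experiments were done in triplicate and expressed as mean ± SE, with p relative to the unstimulated control.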

Compound | Activity [2] [%] | also measured
CCOC(=O)C(C)(C)Oc1ccc(-c2nc3c(cnn3-c3ccccc3)c(=O)[nH]2)cc1 | 34.4 | Activity [1]: Active; fold change (FC) [3]: 1.34
CCOC(=O)C(C)Oc1ccc(-c2nc3c(cnn3-c3ccc(F)cc3)c(=O)[nH]2)cc1 (configuration not stated) | 0.6 | –
CCOC(=O)C(C)Oc1ccc(-c2nc3c(cnn3-c3ccc(F)cc3)c(=O)n2C)cc1 (configuration not stated) | 2.9 | –
CCOC(=O)CCCOc1ccc(-c2nc3c(cnn3-c3ccc(C)c(C)c3)c(=O)[nH]2)cc1 | 54 | Activity [1]: Active; fold change (FC) [3]: 1.54
CCOC(=O)CCCOc1ccc(-c2nc3c(cnn3-c3ccc(F)cc3)c(=O)[nH]2)cc1 | 6.4 | –
CCOC(=O)C(C)Oc1ccc(-c2nc3c(cnn3-c3ccc(OC)cc3)c(=O)[nH]2)cc1 (configuration not stated) | 34.4 | Activity [1]: Active; fold change (FC) [3]: 1.34
CCOC(=O)CCCOc1ccc(-c2nc3c(cnn3-c3ccc(F)cc3F)c(=O)[nH]2)cc1 | 2.9 | –
CCOC(=O)C(C)(C)Oc1ccc(-c2nc3c(cnn3-c3ccc(OC)cc3)c(=O)[nH]2)cc1 | 5 | –
CCOC(=O)COc1ccc(-c2nc3c(cnn3-c3ccc(OC)cc3)c(=O)[nH]2)cc1 | 13.1 | –
CCOC(=O)COc1ccc(-c2nc3c(cnn3-c3ccccc3)c(=O)[nH]2)cc1 | -8.6 | –
CCOC(=O)C(C)(C)Oc1ccc(-c2nc3c(cnn3-c3ccc(F)cc3F)c(=O)[nH]2)cc1 | -12.8 | –
CCOC(=O)COc1ccc(-c2nc3c(cnn3-c3ccc(F)cc3F)c(=O)[nH]2)cc1 | -1.6 | –
CCOC(=O)CCCOc1ccc(-c2nc3c(cnn3-c3ccccc3)c(=O)[nH]2)cc1 | -8.3 | –
CCOC(=O)C(C)Oc1ccc(-c2nc3c(cnn3-c3ccc(C)c(C)c3)c(=O)[nH]2)cc1 (configuration not stated) | -17.2 | –
CN(C)C(=N)NC(=N)N [METFORMIN] | – | fold change (FC) [4]: 1.48; Activity [5]: 48%; fold change (FC) [6]: 1.45
CCOC(=O)COc1ccc(-c2nc3c(cnn3-c3ccc(F)cc3)c(=O)[nH]2)cc1 | 23.7 | –
CCOC(=O)C(C)Oc1ccc(-c2nc3c(cnn3-c3ccc(F)cc3F)c(=O)[nH]2)cc1 (configuration not stated) | -14.7 | –
CCOC(=O)C(C)(C)Oc1ccc(-c2nc3c(cnn3-c3ccc(C)c(C)c3)c(=O)[nH]2)cc1 | 12.9 | –
CCOC(=O)COc1ccc(-c2nc3c(cnn3-c3ccc(C)c(C)c3)c(=O)[nH]2)cc1 | -16.8 | –
CCOC(=O)C(C)(C)Oc1ccc(-c2nc3c(cnn3-c3ccc(F)cc3)c(=O)[nH]2)cc1 | 0.6 | –
CCOC(=O)CCCOc1ccc(-c2nc3c(cnn3-c3ccc(OC)cc3)c(=O)[nH]2)cc1 | 10.4 | –
CCOC(=O)C(C)Oc1ccc(-c2nc3c(cnn3-c3ccccc3)c(=O)[nH]2)cc1 (configuration not stated) | 34 | Activity [1]: Active; fold change (FC) [3]: 1.34
